Test results reported in ChEMBL document CHEMBL1149844, “Antibacterial C-geranylflavonoids from Paulownia tomentosa Fruits” (2008).
≈ marks a conversion by molar mass, not a printed value.

What was measured:
Bacillus subtilis = assay: Antibacterial activity against Bacillus subtilis ATCC 6633 after 24 hrs by broth microdilution method; format: functional; conditions: ATCC 6633, 24 h
Procedure, shortened: (§1)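 Bacteria grown and tested in Mueller-Hinton broth. Seven 2-fold dilutions spanning 32 to 0.5 µg mL-1, each well inoculated with bacterial suspension at 10^7 CFU mL-1, incubated 37 °C for 24 h. Turbidity read at 600 nm. MIC is the lowest concentration giving 80% growth reduction versus the compound-free growth control. DMSO (5% v/v) in TBS as negative control, triplicates.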

Salmonella enteritidis = assay: Antibacterial activity against Salmonella enteritidis ATCC 13076 after 24 hrs by broth microdilution method; format: functional, Salmonella enterica subsp. enterica serovar Enteritidis; conditions: Salmonella enterica, ATCC 13076, 24 h; procedure, shortened: as §1
Staphylococcus aureus = assay: Antibacterial activity against Staphylococcus aureus ATCC 25923 after 24 hrs by broth microdilution method; format: functional; conditions: ATCC 25923, 24 h; procedure, shortened: as §1
Bacillus cereus = assay: Antibacterial activity against Bacillus cereus ATCC 11778 after 24 hrs by broth microdilution method; format: functional; conditions: ATCC 11778, 24 h; procedure, shortened: as §1
[1] = system: Staphylococcus epidermidis; assay: Antibacterial activity against Staphylococcus epidermidis ATCC 12228 after 24 hrs by broth microdilution method; format: functional; conditions: ATCC 12228, 24 h; procedure, shortened: as §1
Enterococcus faecalis = assay: Antibacterial activity against Enterococcus faecalis ATCC 29212 after 24 hrs by broth microdilution method; format: functional; conditions: ATCC 29212, 24 h; procedure, shortened: as §1
Listeria monocytogenes = assay: Antibacterial activity against Listeria monocytogenes ATCC 7644 after 24 hrs by broth microdilution method; format: functional; conditions: ATCC 7644, 24 h; procedure, shortened: as §1
Candida albicans = assay: Antibacterial activity against Candida albicans ATCC 10231 after 48 hrs by broth microdilution method; format: functional
Procedure, shortened: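 Yeast grown and tested in Mueller-Hinton broth, microdilution with seven 2-fold dilutions from 32 to 0.5 µg mL-1. Inoculum at 10^7 CFU mL-1, 37 °C for 48 h. Growth measured as turbidity at 600 nm. MIC is the lowest concentration cutting growth by 80% relative to the compound-free control. DMSO (5% v/v) in TBS as negative control, run in triplicate.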

Pseudomonas aeruginosa = assay: Antibacterial activity against Pseudomonas aeruginosa ATCC 27853 after 24 hrs by broth microdilution method; format: functional; conditions: ATCC 27853, 24 h; procedure, shortened: as §1
Escherichia coli = assay: Antibacterial activity against Escherichia coli ATCC 25922 after 24 hrs by broth microdilution method; format: functional; conditions: ATCC 25922, 24 h; procedure, shortened: as §1

Molecule | MIC (Bacillus subtilis) | MIC (Salmonella enteritidis) | MIC (Staphylococcus aureus) | MIC (Bacillus cereus) | MIC [1] | MIC (Enterococcus faecalis) | MIC (Listeria monocytogenes) | MIC (Candida albicans; ATCC 10231, 48 h) | MIC (Pseudomonas aeruginosa) | MIC (Escherichia coli) | MIC (Candida albicans)
O=C(O)c1cn(C2CC2)c2cc(N3CCNCC3)c(F)cc2c1=O [CIPROFLOXACIN] | 2 µg/mL (≈ 6.04 µM) | 0.015 µg/mL (≈ 0.0453 µM) | 0.5 µg/mL (≈ 1.51 µM) | 1 µg/mL (≈ 3.02 µM) | 1 µg/mL (≈ 3.02 µM) | 1 µg/mL (≈ 3.02 µM) | 1 µg/mL (≈ 3.02 µM) |  |  |  | 
C=C(C)C(O)CC/C(C)=C/Cc1c(O)cc2c(c1O)C(=O)C[C@@H](c1ccc(O)c(OC)c1)O2 (stereo partly specified) [TOMENTODIPLACONE] |  | > 32 µg/mL | 16 µg/mL (≈ 35.2 µM) | 16 µg/mL (≈ 35.2 µM) | 32 µg/mL (≈ 70.4 µM) |  | 32 µg/mL (≈ 70.4 µM) | > 32 µg/mL | > 32 µg/mL | > 32 µg/mL | 
COc1cc([C@@H]2CC(=O)c3c(cc(O)c(C/C=C(\C)CCC=C(C)C)c3O)O2)cc(OC)c1O | 4 µg/mL (≈ 8.54 µM) | > 32 µg/mL | 4 µg/mL (≈ 8.54 µM) | 4 µg/mL (≈ 8.54 µM) | 4 µg/mL (≈ 8.54 µM) | 4 µg/mL (≈ 8.54 µM) | 4 µg/mL (≈ 8.54 µM) | > 32 µg/mL | > 32 µg/mL | > 32 µg/mL | 
NYSTATIN |  |  |  |  |  |  |  |  |  |  | 4 µg/mL
COc1cc([C@@H]2CC(=O)c3c(cc(O)c(C/C=C(\C)CCC=C(C)C)c3O)O2)ccc1O | 8 µg/mL (≈ 18.2 µM) | > 32 µg/mL | 8 µg/mL (≈ 18.2 µM) | 4 µg/mL (≈ 9.12 µM) | 4 µg/mL (≈ 9.12 µM) | 8 µg/mL (≈ 18.2 µM) | 4 µg/mL (≈ 9.12 µM) | > 32 µg/mL | > 32 µg/mL | > 32 µg/mL | 
CC(C)=CCC/C(C)=C/Cc1c(O)cc2c(c1O)C(=O)C[C@@H](c1ccc(O)c(O)c1)O2 [NYMPHAEOL A] | 4 µg/mL (≈ 9.42 µM) | > 32 µg/mL | 4 µg/mL (≈ 9.42 µM) | 4 µg/mL (≈ 9.42 µM) | 4 µg/mL (≈ 9.42 µM) | 4 µg/mL (≈ 9.42 µM) | 4 µg/mL (≈ 9.42 µM) | > 32 µg/mL | > 32 µg/mL | > 32 µg/mL | 
CC(C)=CCC/C(C)=C/Cc1c(O)cc2c(c1O)C(=O)C[C@@H](c1ccc(O)cc1)O2 [BONANNIONE A] | 4 µg/mL (≈ 9.79 µM) | > 32 µg/mL | 8 µg/mL (≈ 19.6 µM) | 4 µg/mL (≈ 9.79 µM) | 4 µg/mL (≈ 9.79 µM) | 4 µg/mL (≈ 9.79 µM) | 4 µg/mL (≈ 9.79 µM) | > 32 µg/mL | > 32 µg/mL | > 32 µg/mL | 
COc1cc([C@@H]2CC(=O)c3c(cc(O)c(C/C=C(\C)C/C=C/C(C)(C)O)c3O)O2)ccc1O [TOMENTODIPLACONE B] | > 32 µg/mL | > 32 µg/mL | > 32 µg/mL | > 32 µg/mL | > 32 µg/mL | > 32 µg/mL | > 32 µg/mL | > 32 µg/mL | > 32 µg/mL | > 32 µg/mL | 
COc1cc([C@H]2Oc3cc(O)c(C/C=C(\C)CCC=C(C)C)c(O)c3C(=O)[C@@H]2O)ccc1O | 4 µg/mL (≈ 8.8 µM) | > 32 µg/mL | 2 µg/mL (≈ 4.4 µM) | 2 µg/mL (≈ 4.4 µM) | 2 µg/mL (≈ 4.4 µM) | 4 µg/mL (≈ 8.8 µM) | 2 µg/mL (≈ 4.4 µM) | > 32 µg/mL | > 32 µg/mL | > 32 µg/mL | 
COc1cc([C@@H]2CC(=O)c3c(cc(O)c(C/C=C(\C)CCC=C(C)C)c3O)O2)cc(O)c1O | 4 µg/mL (≈ 8.8 µM) | > 32 µg/mL | 2 µg/mL (≈ 4.4 µM) | 4 µg/mL (≈ 8.8 µM) | 4 µg/mL (≈ 8.8 µM) | 4 µg/mL (≈ 8.8 µM) | 4 µg/mL (≈ 8.8 µM) | > 32 µg/mL | > 32 µg/mL | > 32 µg/mL | 
